Assays:
[1] = test system: Salmonella enterica subsp. enterica; experiment: Toxicity in Salmonella Typhimurium by Ames test; assay type: organism-based; conditions: salmonella enterica subsp. enterica serovar typhimurium
P2Y purinoceptor 12 [2] = molecular target: T1, P2Y purinoceptor 12 (Homo sapiens, UniProt Q9H244); experiment: Antagonist activity at human P2Y12 receptor assessed as inhibition of ADP-induced platelet-rich plasma aggregation by turbidimetric method; assay type: functional, cell-free
T1 sequence (Q9H244 whole entry): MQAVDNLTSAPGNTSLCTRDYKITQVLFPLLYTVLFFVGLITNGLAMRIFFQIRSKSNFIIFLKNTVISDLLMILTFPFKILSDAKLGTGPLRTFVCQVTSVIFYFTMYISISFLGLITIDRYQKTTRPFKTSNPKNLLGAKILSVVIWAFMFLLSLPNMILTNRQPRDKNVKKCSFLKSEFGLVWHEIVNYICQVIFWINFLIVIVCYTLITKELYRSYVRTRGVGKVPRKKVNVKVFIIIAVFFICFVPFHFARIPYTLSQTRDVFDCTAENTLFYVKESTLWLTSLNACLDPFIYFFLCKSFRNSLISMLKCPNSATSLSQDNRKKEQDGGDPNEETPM

[3] = Effective half life in Sprague-Dawley rat at 2 mg/kg, iv and 5 mg/kg, po; assay type: ADME, organism-based; conditions: in vivo
Summary of the method: (§1)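 Male Sprague–Dawley rats, n = 2–4. Dosed by iv infusion at 2 mg/kg and orally at 5 mg/kg.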

P2Y purinoceptor 12 [4] = molecular target: T1, P2Y purinoceptor 12; experiment: Binding affinity to human recombinant P2Y12 receptor expressed in CHO cells; assay type: cell-based
Rattus norvegicus = experiment: Antithrombotic activity in po dosed rat arterial thrombosis model assessed as inhibition of ferric chloride-induced thrombus formation; assay type: functional, organism-based
[5] = Solubility of the compound; assay type: physicochemical
[6] = Drug concentration in rat bile at 2 mg/kg, iv after 4 hrs; assay type: ADME, organism-based; set-up: dose 2 mg/kg, route intravenous; conditions: read-out: Drug uptake
Summary of the method: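 Rats dosed at 2 mg/kg iv; bile collected over 4 h and the fraction of dose recovered determined.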

[7] = Volume of distribution at steady state in Sprague-Dawley rat at 2 mg/kg, iv and 5 mg/kg, po; assay type: ADME, organism-based; conditions: in vivo, read-out: Vdss; summary of the method: as §1
[8] = Clearance in Sprague-Dawley rat at 2 mg/kg, iv and 5 mg/kg, po; assay type: ADME, organism-based; conditions: in vivo; summary of the method: as §1

## CCCCCOC(=O)N1CCN(C(=O)[C@H](CCC(=O)O)NC(=O)c2cc(N3CCC(COC)CC3)cc(-c3ccccc3)n2)CC1
[1]
  Activity: Non-toxic
P2Y purinoceptor 12 [2]
  Kb: 300 nM
[3]
  half-life: 42 min
P2Y purinoceptor 12 [4]
  Kb: 8.5 nM
  Ki: 15 nM
Rattus norvegicus
  Activity: Dose-dependent effect
[5]
  solubility: Soluble
[6]
  dose excreted at 4 h: 70%
[7]
  Vd: 0.3 L/kg
[8]
  clearance: 3 mL/min/kg
